From ChEMBL document CHEMBL1131479, “(R)-3,N-dimethyl-N-[1-methyl-3-(4-methyl-piperidin-1-yl) propyl]benzenesulfonamide: the first selective 5-HT7 receptor antagonist” (J Med Chem, 1998)
Blank lines part the entries; values can stand above or below the compound they belong to.

Experiments:
[1] = target: T1, 5-hydroxytryptamine receptor 7 (Homo sapiens, UniProt P34969); test: Binding affinity towards cloned human 5-hydroxytryptamine 7 receptor expressed in HEK 293 cells using [3H]5-CT; assay type: cell-based, HEK293
Method in brief: (§1)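 Radioligand displacement binding on the receptor source and radioligand named in each line. Each value is the mean of at least two determinations, and every determination lay within 0.2 log unit of that mean.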

[2] = target: T2, 5-hydroxytryptamine receptor 1F (Homo sapiens, UniProt P30939); test: The compound was tested for its binding affinity towards cloned human 5-hydroxytryptamine 1F receptor in CHO cells using [3H]5-HT.; assay type: cell-based; method in brief: as §1
T2 sequence (P30939 whole entry): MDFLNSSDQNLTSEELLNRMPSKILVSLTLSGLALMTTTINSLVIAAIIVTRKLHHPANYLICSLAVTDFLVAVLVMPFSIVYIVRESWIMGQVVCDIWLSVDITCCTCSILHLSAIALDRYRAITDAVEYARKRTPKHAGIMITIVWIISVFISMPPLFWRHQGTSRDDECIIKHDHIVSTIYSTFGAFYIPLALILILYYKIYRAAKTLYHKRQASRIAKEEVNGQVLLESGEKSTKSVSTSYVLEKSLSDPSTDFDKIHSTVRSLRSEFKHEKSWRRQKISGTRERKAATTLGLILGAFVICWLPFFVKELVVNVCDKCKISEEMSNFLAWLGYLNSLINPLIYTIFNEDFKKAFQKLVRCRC

D(3) dopamine receptor = D(3) dopamine receptor (Homo sapiens, UniProt P35462); test: The compound was tested for its binding affinity towards cloned human Dopamine receptor D3 in CHO cells using [125I]iodosulpiride.; assay type: cell-based
[3] = target: 5-hydroxytryptamine receptor 6 (Homo sapiens, UniProt P50406); test: The compound was tested for its binding affinity towards cloned human 5-hydroxytryptamine 6 receptor in HeLa cells using […].; assay type: cell-based
Method in brief: (§2)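 Radioligand displacement on cloned human receptors expressed in the host cell line listed in each line. Values are the mean of at least two determinations, each within 0.2 log unit of the mean.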

[4] = target: T3, 5-hydroxytryptamine receptor 2C (Homo sapiens, UniProt P28335); test: The compound was tested for its binding affinity towards cloned human 5-hydroxytryptamine 2C receptor in HEK293 cells using [3H]mesulergine.; assay type: cell-based; method in brief: as §1
T3 sequence (P28335 whole entry): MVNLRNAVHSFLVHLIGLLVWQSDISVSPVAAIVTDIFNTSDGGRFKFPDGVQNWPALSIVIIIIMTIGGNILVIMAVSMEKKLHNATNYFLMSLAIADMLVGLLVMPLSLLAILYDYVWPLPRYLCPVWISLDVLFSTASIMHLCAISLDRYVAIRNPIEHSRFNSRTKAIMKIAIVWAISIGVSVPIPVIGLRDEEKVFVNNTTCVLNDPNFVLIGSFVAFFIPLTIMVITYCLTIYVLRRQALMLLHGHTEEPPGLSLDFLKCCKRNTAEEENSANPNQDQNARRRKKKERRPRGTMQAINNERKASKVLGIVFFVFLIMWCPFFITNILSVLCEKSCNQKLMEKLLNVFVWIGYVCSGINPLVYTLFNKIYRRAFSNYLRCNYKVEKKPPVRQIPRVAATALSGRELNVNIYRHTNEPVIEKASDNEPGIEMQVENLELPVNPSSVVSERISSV

D(2) dopamine receptor = D(2) dopamine receptor (Homo sapiens, UniProt P14416); test: The compound was tested for its binding affinity towards cloned human Dopamine receptor D2 in CHO cells using [125I]iodosulpiride.; assay type: cell-based
[5] = target: T4, Alpha-1B adrenergic receptor (Homo sapiens, UniProt P35368); test: The compound was tested for its binding affinity towards adrenergic alpha-1B receptors
T4 sequence (P35368 whole entry): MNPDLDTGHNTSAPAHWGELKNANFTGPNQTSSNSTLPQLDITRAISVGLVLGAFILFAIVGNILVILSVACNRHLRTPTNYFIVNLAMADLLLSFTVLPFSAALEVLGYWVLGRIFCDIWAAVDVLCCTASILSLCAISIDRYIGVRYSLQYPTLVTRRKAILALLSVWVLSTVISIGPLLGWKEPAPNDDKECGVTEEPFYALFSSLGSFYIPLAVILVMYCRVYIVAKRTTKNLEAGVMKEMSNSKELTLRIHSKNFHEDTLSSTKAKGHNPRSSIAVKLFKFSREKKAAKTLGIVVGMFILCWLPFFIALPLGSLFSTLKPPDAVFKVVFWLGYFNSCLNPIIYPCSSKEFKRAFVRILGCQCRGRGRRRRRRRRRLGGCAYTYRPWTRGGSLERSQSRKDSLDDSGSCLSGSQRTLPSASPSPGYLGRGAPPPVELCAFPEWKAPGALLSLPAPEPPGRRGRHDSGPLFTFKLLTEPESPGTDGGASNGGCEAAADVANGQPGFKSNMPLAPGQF

[6] = target: T5, 5-hydroxytryptamine receptor 1A (Homo sapiens, UniProt P08908); test: The compound was tested for its binding affinity towards cloned human 5-hydroxytryptamine 1A receptor in HEK 293 cells using [3H]8-OH-DPAT.; assay type: cell-based, HEK293; method in brief: as §1
T5 sequence (P08908 whole entry): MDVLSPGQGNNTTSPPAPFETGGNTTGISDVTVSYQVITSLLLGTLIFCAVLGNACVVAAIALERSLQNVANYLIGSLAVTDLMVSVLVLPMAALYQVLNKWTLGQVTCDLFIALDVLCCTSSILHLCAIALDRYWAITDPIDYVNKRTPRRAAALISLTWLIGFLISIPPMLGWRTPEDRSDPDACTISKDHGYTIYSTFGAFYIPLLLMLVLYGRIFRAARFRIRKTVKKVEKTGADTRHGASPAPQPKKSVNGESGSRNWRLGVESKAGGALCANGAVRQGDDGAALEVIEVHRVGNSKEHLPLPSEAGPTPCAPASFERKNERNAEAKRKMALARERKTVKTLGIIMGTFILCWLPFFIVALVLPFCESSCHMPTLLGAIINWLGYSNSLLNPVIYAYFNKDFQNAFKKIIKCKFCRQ

[7] = target: T1, 5-hydroxytryptamine receptor 7; test: The compound was tested for its binding affinity towards cloned human 5-hydroxytryptamine 7 receptor in HEK 293 cells using [3H]5-CT.; assay type: cell-based, HEK293
Method in brief: (§3)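 Radioligand displacement binding on cloned human receptors expressed in HEK 293 cells: 5-HT2B labelled with [3H]-5-HT, 5-HT7 labelled with [3H]-5-CT. Each value is the mean of at least two determinations, each within 0.2 log unit of the mean.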

[8] = target: 5-hydroxytryptamine receptor 1E (Homo sapiens, UniProt P28566); test: The compound was tested for its binding affinity towards cloned human 5-hydroxytryptamine 1E receptor in CHO cells using [3H]5-HT.; assay type: cell-based; method in brief: as §2
[9] = target: 5-hydroxytryptamine receptor 2A (Homo sapiens, UniProt P28223); test: The compound was tested for its binding affinity towards cloned human 5-hydroxytryptamine 2A receptor in HEK293 cells using [3H]-ketanserin.; assay type: cell-based; method in brief: as §2
[10] = target: 5-hydroxytryptamine receptor 1B (Homo sapiens, UniProt P28222); test: The compound was tested for its binding affinity towards cloned human 5-hydroxytryptamine 1B receptor in CHO cells using [3H]5-HT; assay type: cell-based; method in brief: as §2
[11] = target: 5-hydroxytryptamine receptor 1D (Homo sapiens, UniProt P28221); test: The compound was tested for its binding affinity towards cloned human 5-hydroxytryptamine 1D receptor in CHO cells using [3H]5-HT.; assay type: cell-based; method in brief: as §2
[12] = target: 5-hydroxytryptamine receptor 2B (Homo sapiens, UniProt P41595); test: The compound was tested for its binding affinity towards cloned human 5-hydroxytryptamine 2B receptors in HEK293 cells using [3H]5-HT.; assay type: cell-based; method in brief: as §3
Chain of 5-hydroxytryptamine receptor 2B (P41595 whole entry): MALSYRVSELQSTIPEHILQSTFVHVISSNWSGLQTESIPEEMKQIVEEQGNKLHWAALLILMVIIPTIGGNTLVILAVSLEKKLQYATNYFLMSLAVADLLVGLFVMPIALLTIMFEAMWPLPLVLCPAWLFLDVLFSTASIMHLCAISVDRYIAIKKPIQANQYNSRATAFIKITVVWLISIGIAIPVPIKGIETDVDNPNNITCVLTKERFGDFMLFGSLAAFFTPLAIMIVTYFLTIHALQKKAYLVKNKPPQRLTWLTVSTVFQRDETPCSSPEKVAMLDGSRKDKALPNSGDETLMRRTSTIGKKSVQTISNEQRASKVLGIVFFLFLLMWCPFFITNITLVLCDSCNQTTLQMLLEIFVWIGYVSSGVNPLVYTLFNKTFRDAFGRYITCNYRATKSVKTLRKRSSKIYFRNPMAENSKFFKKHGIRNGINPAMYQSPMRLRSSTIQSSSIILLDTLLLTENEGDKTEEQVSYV

T1 sequence (P34969 whole entry): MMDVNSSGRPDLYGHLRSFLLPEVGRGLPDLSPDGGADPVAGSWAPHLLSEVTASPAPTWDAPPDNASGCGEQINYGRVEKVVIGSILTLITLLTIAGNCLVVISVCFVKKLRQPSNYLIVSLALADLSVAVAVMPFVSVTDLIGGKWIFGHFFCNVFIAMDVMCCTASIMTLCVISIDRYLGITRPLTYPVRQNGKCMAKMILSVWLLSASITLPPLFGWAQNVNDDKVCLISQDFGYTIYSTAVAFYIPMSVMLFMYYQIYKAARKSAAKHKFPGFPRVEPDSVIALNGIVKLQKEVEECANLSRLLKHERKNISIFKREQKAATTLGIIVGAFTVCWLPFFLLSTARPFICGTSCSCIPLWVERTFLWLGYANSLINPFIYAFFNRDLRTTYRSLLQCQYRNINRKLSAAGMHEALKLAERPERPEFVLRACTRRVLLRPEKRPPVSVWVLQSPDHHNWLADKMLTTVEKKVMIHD
Chain of 5-hydroxytryptamine receptor 2A (P28223 whole entry): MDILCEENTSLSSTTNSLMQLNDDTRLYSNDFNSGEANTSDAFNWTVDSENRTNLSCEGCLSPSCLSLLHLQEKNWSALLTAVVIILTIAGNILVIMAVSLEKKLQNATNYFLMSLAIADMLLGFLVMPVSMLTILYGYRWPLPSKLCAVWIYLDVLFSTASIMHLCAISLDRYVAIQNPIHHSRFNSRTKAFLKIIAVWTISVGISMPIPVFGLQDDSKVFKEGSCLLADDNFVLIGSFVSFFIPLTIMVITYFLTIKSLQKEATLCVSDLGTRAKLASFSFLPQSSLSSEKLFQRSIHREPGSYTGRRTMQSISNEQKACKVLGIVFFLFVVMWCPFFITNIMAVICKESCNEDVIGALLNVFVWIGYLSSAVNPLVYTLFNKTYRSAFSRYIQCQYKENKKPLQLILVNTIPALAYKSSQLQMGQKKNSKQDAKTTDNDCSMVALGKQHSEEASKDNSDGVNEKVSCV
Chain of D(3) dopamine receptor (P35462 whole entry): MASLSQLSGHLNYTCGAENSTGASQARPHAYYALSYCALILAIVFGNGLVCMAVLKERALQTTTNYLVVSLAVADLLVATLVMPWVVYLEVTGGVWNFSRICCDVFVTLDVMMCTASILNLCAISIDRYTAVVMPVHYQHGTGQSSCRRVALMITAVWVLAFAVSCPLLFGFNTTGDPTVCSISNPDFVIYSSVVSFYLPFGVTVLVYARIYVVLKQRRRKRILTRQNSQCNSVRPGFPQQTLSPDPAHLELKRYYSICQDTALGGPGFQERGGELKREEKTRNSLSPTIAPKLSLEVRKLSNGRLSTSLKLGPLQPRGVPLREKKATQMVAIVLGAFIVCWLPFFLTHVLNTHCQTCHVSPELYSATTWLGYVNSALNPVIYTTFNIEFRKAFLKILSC
Chain of 5-hydroxytryptamine receptor 6 (P50406 whole entry): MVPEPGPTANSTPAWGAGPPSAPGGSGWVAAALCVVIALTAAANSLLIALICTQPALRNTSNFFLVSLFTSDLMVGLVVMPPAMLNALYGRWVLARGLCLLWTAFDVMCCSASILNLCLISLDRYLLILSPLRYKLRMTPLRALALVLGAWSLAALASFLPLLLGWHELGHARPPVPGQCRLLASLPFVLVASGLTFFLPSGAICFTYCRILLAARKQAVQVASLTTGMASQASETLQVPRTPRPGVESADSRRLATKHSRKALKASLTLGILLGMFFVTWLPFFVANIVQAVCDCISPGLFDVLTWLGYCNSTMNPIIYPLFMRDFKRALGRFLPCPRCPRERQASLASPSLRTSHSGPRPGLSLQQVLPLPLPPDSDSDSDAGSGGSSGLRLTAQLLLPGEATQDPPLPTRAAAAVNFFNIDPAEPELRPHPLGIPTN
Chain of 5-hydroxytryptamine receptor 1D (P28221 whole entry): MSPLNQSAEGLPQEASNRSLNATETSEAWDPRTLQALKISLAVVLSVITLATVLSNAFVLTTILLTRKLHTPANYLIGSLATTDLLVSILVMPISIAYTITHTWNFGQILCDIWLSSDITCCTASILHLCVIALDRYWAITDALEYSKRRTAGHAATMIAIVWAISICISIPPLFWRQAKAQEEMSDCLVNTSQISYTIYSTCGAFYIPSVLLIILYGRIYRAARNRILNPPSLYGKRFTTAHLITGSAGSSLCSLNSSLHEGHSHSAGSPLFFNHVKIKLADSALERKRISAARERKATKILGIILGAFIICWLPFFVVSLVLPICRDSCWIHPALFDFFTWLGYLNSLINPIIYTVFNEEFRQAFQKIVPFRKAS
Chain of D(2) dopamine receptor (P14416 whole entry): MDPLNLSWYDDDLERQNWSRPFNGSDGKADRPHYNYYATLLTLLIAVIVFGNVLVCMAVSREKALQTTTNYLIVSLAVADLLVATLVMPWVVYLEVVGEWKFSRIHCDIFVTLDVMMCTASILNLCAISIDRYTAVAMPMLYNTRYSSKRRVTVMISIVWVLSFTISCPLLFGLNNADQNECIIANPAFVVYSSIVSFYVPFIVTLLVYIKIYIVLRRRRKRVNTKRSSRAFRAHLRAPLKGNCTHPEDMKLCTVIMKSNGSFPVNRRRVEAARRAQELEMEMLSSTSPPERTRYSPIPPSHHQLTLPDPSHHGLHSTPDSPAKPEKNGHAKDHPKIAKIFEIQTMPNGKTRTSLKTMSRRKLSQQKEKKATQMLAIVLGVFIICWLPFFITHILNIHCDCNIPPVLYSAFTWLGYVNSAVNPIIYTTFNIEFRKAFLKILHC
Chain of 5-hydroxytryptamine receptor 1B (P28222 whole entry): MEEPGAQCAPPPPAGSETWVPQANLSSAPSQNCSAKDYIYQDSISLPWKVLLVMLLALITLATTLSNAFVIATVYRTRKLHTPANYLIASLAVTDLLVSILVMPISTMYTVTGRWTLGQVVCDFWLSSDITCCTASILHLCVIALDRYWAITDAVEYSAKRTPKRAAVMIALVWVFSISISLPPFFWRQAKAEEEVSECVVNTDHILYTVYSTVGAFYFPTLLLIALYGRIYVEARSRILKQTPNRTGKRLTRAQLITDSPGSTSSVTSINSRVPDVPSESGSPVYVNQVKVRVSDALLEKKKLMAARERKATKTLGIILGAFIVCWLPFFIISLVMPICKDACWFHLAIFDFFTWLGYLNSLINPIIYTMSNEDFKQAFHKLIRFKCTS
Chain of 5-hydroxytryptamine receptor 1E (P28566 whole entry): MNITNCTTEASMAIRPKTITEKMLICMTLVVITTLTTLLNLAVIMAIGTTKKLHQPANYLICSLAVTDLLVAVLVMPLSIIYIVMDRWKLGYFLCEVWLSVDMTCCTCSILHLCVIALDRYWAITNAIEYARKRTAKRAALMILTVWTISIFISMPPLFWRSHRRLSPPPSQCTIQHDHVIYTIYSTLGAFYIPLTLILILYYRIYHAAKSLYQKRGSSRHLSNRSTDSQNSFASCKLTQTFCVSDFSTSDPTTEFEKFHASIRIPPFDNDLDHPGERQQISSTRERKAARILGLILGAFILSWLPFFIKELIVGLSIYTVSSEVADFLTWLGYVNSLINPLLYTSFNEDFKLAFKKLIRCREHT

Structure (SMILES): C[C@@H]1CCCN(CC[C@@H](C)N(C)S(=O)(=O)c2cccc3ccccc23)C1
Ki [1]: 126 nM

Structure (SMILES): CC1CCN(CC[C@@H](C)N(C)S(=O)(=O)c2ccc(Br)c(Br)c2)CC1
Ki [1]: 20 nM

Structure (SMILES): CC1CCN(CC[C@@H](C)N(C)S(=O)(=O)c2cccc3ccccc23)CC1
Ki [1]: 31.6 nM

Structure (SMILES): CC1CCN(CC[C@@H](C)N(C)S(=O)(=O)c2cc(Br)c(Br)s2)CC1
Ki [1]: 15.8 nM

Structure (SMILES): CC1CCN(CC[C@@H](C)N(C)S(=O)(=O)c2ccc(Cl)c(Cl)c2)CC1
Ki [1]: 31.6 nM

Structure (SMILES): Cc1cccc(S(=O)(=O)N(C)[C@H](C)CCN2CCC(C)CC2)c1 [SB-258719]
Ki [2]: > 6310 nM
Ki (D(3) dopamine receptor): 3980 nM
Ki [3]: > 15800 nM
Ki [4]: > 15800 nM
Ki (D(2) dopamine receptor): 3980 nM
Ki [5]: > 15800 nM
Ki [6]: > 7940 nM
Ki [7]: 31.6 nM
Ki [8]: > 15800 nM
Ki [9]: > 15800 nM
Ki [10]: > 5010 nM
Ki [11]: 3160 nM
Ki [12]: > 5010 nM

More lines, now with the values ahead:

Ki [1]: 631 nM
Structure (SMILES): C[C@H]1CCCN(CC[C@@H](C)N(C)S(=O)(=O)c2cccc3ccccc23)C1

Ki [1]: 63.1 nM
Structure (SMILES): CC1CCCN(CCC(C)N(C)S(=O)(=O)c2cccc3ccccc23)C1 (configuration not stated)

Ki [1]: 1580 nM
Structure (SMILES): C[C@@H]1CCCN(CC[C@H](C)N(C)S(=O)(=O)c2cccc3ccccc23)C1

Ki [1]: > 10000 nM
Structure (SMILES): C[C@H]1CCCN(CC[C@H](C)N(C)S(=O)(=O)c2cccc3ccccc23)C1
